# SIRT5 block – sirtuin-5 (human) deacylase inhibition | Q9NXA8 | Purified SirT5, succinyl-peptide AMC, trypsin-coupled fluorescence | inhibition, % at 15 µM | hit rate 1.1% among 330,000 | AID 652115; in the data active means inhibition above about 15%
# Target sequence (Q9NXA8 whole entry, looked up): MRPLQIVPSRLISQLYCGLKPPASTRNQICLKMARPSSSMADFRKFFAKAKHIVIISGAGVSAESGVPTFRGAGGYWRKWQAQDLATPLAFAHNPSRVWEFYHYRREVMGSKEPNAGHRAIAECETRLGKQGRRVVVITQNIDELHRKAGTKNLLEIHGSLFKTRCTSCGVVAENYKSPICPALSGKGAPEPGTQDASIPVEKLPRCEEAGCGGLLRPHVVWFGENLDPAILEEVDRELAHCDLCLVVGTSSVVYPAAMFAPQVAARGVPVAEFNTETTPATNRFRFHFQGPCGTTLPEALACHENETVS
# Ecoli rRNA inh – inhibitors of bacterial rRNA selective over humanized ribosomes; E. coli WT GFP vs humanized-ribosome RFP mutants, fluorescence, 24 h; stronger effect = lower value; DMSO median 0, no signal -100; GFP signal change (wild-type ribosome), % (concentration not given with the values); hit rate 1.6% among 350,000; AID 720706;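 active means significant combined selectivity score with lowered wild-type GFP, culture density cut under 30%, mutant RFP and density less affected; inactive means any of these conditions unmet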
# ERAP1 HTS inh – ERAP1 (human) enzyme inhibition; Q9NZ08; recombinant ERAP1, Leu-AMC fluorescence, 60 min; inhibition, % at 10.7 µM; hit rate 0.15% among 340,000; AID 652197;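 active means mean replicate inhibition of at least 30%, or all replicates individually reaching that 30% level; inactive means mean below 30% and not every replicate reaching it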;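 further: 0% = neutral control wells and 100% = L-leucinethiol positive control wells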
# S100A4 inh HTS – blocks human S100A4 binding to myosin IIA peptide | AID 652163 | inhibition, % at 10.7 µM | S100A4/TAMRA-MyoIIA peptide fluorescence polarization | hit rate 0.14% among 360,000;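 active means mean inhibition of at least 70% across replicates, with every replicate also reaching that level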
# Target sequence (P26447 whole entry, looked up): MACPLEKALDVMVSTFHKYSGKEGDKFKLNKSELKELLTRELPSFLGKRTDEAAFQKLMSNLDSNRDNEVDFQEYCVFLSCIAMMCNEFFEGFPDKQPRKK
#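 Material: S100A4 monomer (human). Medium: Calcium-containing HEPES buffer, pH 7.2. Probe or stimulus: labelled myosin peptide probe, 5 nM. Compound dosing: one concentration per compound. Timing: polarization read 5 min after assay mix addition, stable 5–60 min. Benchmarks: DMSO as neutral control, TFP as positive control.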
# MLL AF4-AF9 inh – MLL-AF4/AF9 protein interaction inhibition; P42568; AlphaScreen, biotin-AF4 peptide binding to FLAG-AF9; inhibition, % at 10 µM; hit rate 0.47% among 350,000;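 active means every replicate reaching a set inhibition limit, whatever the replicate mean, cut at about 25% in these data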;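 further: 0% = plate neutral control median and 100% = total signal loss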
# E-sel inducer – E-selectin induction on HUVECs. P16581. hit rate 0.37% among 260,000. activation, % at 7.58 µM. HUVEC E-selectin immunofluorescence imaging; normalized: neutral wells 0, TNF-alpha wells 100;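 active means mean E-selectin-positive cell signal at least 10% of the positive control, reached in at least 60% of replicates, without over 20% cell loss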
#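 Assay system: HUVEC, human umbilical vein endothelial cells / Amount: 3,000 HUVEC/well / Controls: TNF-alpha positive control, DMSO neutral control / Compound dosing: single concentration / Medium: EGM-2 over gelatin coat / Evaluation: percent E-selectin-positive cells / Signal: immunofluorescence imaging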
# * = called active by the depositor; i = inactive; . = not tested or not shown. This is a sample that favours compounds with a hit; in the whole collection about 3.4% have one here.
SMILES,SIRT5 block,Ecoli rRNA inh,ERAP1 HTS inh,S100A4 inh HTS,MLL AF4-AF9 inh,E-sel inducer
CNC(=O)C[C@H]1CC[C@H]2[C@@H](COc3ccc(NC(=O)c4cccc(F)c4)cc3C(=O)N2C)O1,1.8,1.9,-1.1,1.7,0.1,91.9*
COc1ccc(C=C2NC(=O)NC2=O)cc1O,.,2.7,1.1,0.9,-4.1,0.0
C[C@H](CO)N1C[C@H](C)[C@H](CN(C)S(=O)(=O)c2ccccc2)Oc2c(NC(=O)C3CCOCC3)cccc2C1=O,10.2,4.1,2.0,6.2,-1.1,31.3*
C[C@@H]1CN([C@H](C)CO)S(=O)(=O)c2ccc(/C=C/c3ccccc3)cc2O[C@H]1CN(C)C(=O)Nc1ccc(F)cc1,-2.8,6.1,2.2,-4.1,2.0,0.6
CCCNC(=O)C[C@H]1CC[C@H]2[C@@H](COC[C@H](O)CN2C(=O)Nc2ccccc2OC)O1,2.7,4.1,1.2,-0.6,-0.4,0.1
NC(=S)N=Nc1c(O)n(CCCl)c2ccc(Cl)cc12,-0.9,-6.4,2.9,-12.4,0.6,0.1
CC1=NN(c2ccccc2)C(=O)/C1=C\C=C1/N(C)c2ccccc2C1(C)C,1.3,12.2,3.0,-23.4,35.9*,.
O=C(Nc1ccc(Cl)c([N+](=O)[O-])c1)c1ccco1,-6.9,3.3,0.5,-6.2,-9.8,.
O=C(CNC(=O)c1ccc(F)cc1)N/N=C/c1cc(Br)ccc1OC(=O)/C=C/c1ccco1,.,-27.8*,-0.3,-5.6,0.8,5.4
C[C@@H]1CN([C@@H](C)CO)C(=O)c2cc(NS(=O)(=O)c3ccc(F)cc3)ccc2O[C@@H]1CN(C)S(=O)(=O)c1cn(C)cn1,-4.1,-0.7,-0.5,-0.5,-3.1,-0.1
COc1ccc(-c2csc3nc(-c4ccccc4OC)oc(=O)c23)cc1,-5.0,-20.3*,2.2,-1.7,3.2,.
CCC1(C)Cc2ccccc2-c2nc(NCCCO)[nH]c(=O)c21 (centres undefined),-21.0,-28.0*,.,6.2,4.9,6.9
Cc1cc(N2C(=O)C(O)=C(C(=O)c3cc4ccccc4o3)C2c2ccc(Cl)cc2)no1 (centres undefined),12.9,-24.2*,-1.3,-1.8,-2.6,.
Fc1ccc(NC(=S)N2CCN(c3cccc(C(F)(F)F)c3)CC2)cc1,-3.2,-7.0,-0.9,3.1,-1.0,147.8*
CCN(CC(=O)NC(=O)NCc1ccccc1)Cc1ccccc1,-5.5,-23.4*,2.6,0.8,-2.0,-0.3
O=C(Nc1ccccc1)N1CC(=O)N2[C@H](CO)[C@@H](c3ccc(C#CC4CCCCC4)cc3)[C@@H]2C1,16.1*,4.2,0.5,2.9,3.6,-0.2
CCCNC(=O)N1CC2(CN(Cc3ccc(OC)cc3)C2)c2c(n(C)c3cc(OC)ccc23)[C@@H]1CO,.,4.3,.,.,33.8*,0.3
N#Cc1ccc(-c2ccc([C@@H]3[C@@H](CO)N4C(=O)CN(C(=O)C5CC5)C[C@H]34)cc2)cc1,-2.8,-1.3,4.1,82.5*,1.9,0.2
CCOc1ccc(OCCCC(=O)N2CCN(S(=O)(=O)c3ccc(Cl)cc3)CC2)cc1,0.8,-7.3,32.1*,-6.3,4.3,.
COc1ccc(NC(=O)N(C)C[C@@H]2OCCCC[C@@H](C)Oc3ccc(NC(=O)Nc4c(C)noc4C)cc3C(=O)N([C@H](C)CO)C[C@H]2C)cc1,-1.8,0.1,-1.1,8.0,1.2,-0.1
CC(C)CC#Cc1ccc2c(c1)O[C@H](CN(C)C(=O)C1CCCCC1)[C@@H](C)CN([C@H](C)CO)S2(=O)=O,21.5*,-0.4,-0.9,-2.9,0.1,-1.1
COc1ccc(C2CCCN2C(=S)Nc2ccc(C)c(C)c2)cc1OC (centres undefined),-2.8,-14.8,-3.1,1.9,-1.7,7.2
Cc1cccc(OCc2nnc(SCC(=O)Nc3ccc(C)c(C)c3)o2)c1,-6.4,-15.9,1.9,1.7,-33.2,.
C[C@H]1CN([C@@H](C)CO)C(=O)Cc2cc(NC(=O)Nc3ccc(F)cc3)ccc2O[C@@H]1CN(C)Cc1ccncc1,-0.5,-8.6,-1.0,0.5,1.1,.
COc1ccccc1NC(=O)N[C@@H]1CC[C@H](CCNS(=O)(=O)c2ccc(F)cc2)O[C@H]1CO,-1.9,3.0,-1.5,10.6,0.8,-0.2
SMILES,SIRT5 block,Ecoli rRNA inh,ERAP1 HTS inh,S100A4 inh HTS,MLL AF4-AF9 inh,E-sel inducer
O=C(Nc1ccc(F)cc1)N1C[C@@H]2[C@H](c3ccccc31)[C@@H](CO)N2C(=O)c1ccccn1,.,-0.1,.,-4.8,.,1.2
CC(=O)N1CC2(C1)[C@H](c1ccccc1)[C@@H](CO)N2Cc1ccccc1,0.2,3.6,-3.8,3.8,-1.2,0.2
O=C(Nc1cc(F)ccc1F)N1CC(=O)N2[C@@H](CO)[C@@H](c3ccc(C#CC4CCCCC4)cc3)[C@@H]2C1,21.0*,-1.8,0.3,-14.9,1.7,-0.7
Cc1ccc(C23OCCN2CCn2nc4ccccc4c23)cc1 (centres undefined),.,-0.1,.,-4.5,-6.8,0.1
C[C@@H]1CCCCO[C@@H](CN(C)S(=O)(=O)c2ccc(F)cc2)[C@H](C)CN([C@H](C)CO)C(=O)c2cc(NS(=O)(=O)c3ccccc3)ccc2O1,15.9*,-1.7,2.5,-9.5,2.4,0.0
CCOc1ccc2c(c1)C(NC(C)=O)C(=O)N2CCN1CCOCC1 (centres undefined),1.3,11.5,19.3,-6.4,25.0*,.
Cc1ccc(N=C2NC(=O)/C(=C\c3cccs3)S2)cc1C,-2.5,1.4,1.8,13.3,4.6,.
COc1ccccc1CCNC(=O)CC1C(=O)NCCN1CCCc1ccccc1 (centres undefined),-1.1,-32.0,3.1,-0.3,3.4,.
C[C@H](NC(=O)C[C@@H]1CC[C@H](NC(=O)Nc2ccc3c(c2)OCO3)[C@@H](CO)O1)c1ccccc1,0.7,-0.2,0.3,-1.4,-1.3,-0.7
CN(CC(=O)Nc1ccc(F)c(F)c1F)C(=O)CCCc1nc2ccccc2c(=O)[nH]1,-4.5,.,-2.4,-0.8,0.6,.
C[C@H]1CN([C@@H](C)CO)S(=O)(=O)c2ccc(C#Cc3cccnc3)cc2O[C@H]1CN(C)C(=O)Nc1ccc2c(c1)OCO2,0.8,-9.1,-8.3,4.7,5.7,0.2
CC(C)CC#Cc1ccc([C@@H]2[C@H]3CN(C(=O)Nc4ccccc4)CCCCN3[C@H]2CO)cc1,16.5*,-21.6,-1.5,-2.7,0.4,-0.3
